This note sets out measurements from ChEMBL document CHEMBL3046066, “Synthesis of new fluorinated Tebufenpyrad analogs with acaricidal activity through regioselective pyrazole formation” (2008).

The source made the active and inactive calls. No cut-off for these calls is given here.

In general, mortality refers to the share of the test organisms that died. The term inhibition denotes the relative decrease from the control value, in per cent.

The subject of assay [1] is Tetranychus urticae. Nature of the assay: Acaricidal activity against Tetranychus urticae (two-spotted spider mite) assessed as mortality at 0.16 g/L measured after 4 days. The conditions noted are these: 96 h. The format is functional. Summed up:
(§1)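 Each compound was applied as a solution, with active-principle concentration in the assay of 5 g/L (preliminary screen) or 0.16 g/L. Adulticide effect (% adult mortality) and fertility inhibition (%) were scored 24 h, 4 days and 6 days after application.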

The test system of assay [2] is Tetranychus urticae. Nature of the assay: Acaricidal activity against Tetranychus urticae (two-spotted spider mite) assessed as mortality at 5 g/L measured after 6 days. It is filed as functional. Conditions: 144 h. In outline:
as §1

Assay [3] concerns Tetranychus urticae. Put plainly: Acaricidal activity against Tetranychus urticae (two-spotted spider mite) assessed as fertility inhibition at 5 g/L measured after 4 days. It is filed as functional. Conditions: 96 h. In outline: as §1
For assay [4], the system named is Tetranychus urticae. Put plainly: Acaricidal activity against Tetranychus urticae (two-spotted spider mite) assessed as fertility inhibition at 5 g/L measured after 24 hr. The format is functional. Summed up:
as §1

In assay [5] the test system is Tetranychus urticae. Nature of the assay: Acaricidal activity against Tetranychus urticae (two-spotted spider mite) assessed as fertility inhibition at 0.16 g/L measured after 4 days. The format is functional. Conditions: 96 h. Summed up: as §1
Assay [6] concerns Tetranychus urticae. Nature of the assay: Acaricidal activity against Tetranychus urticae (two-spotted spider mite) assessed as fertility inhibition at 0.16 g/L measured after 24 hr. It is filed as functional. Summed up: as §1
In assay [7] the test system is Tetranychus urticae. Put plainly: Acaricidal activity against Tetranychus urticae (two-spotted spider mite) assessed as fertility inhibition at 5 g/L measured after 6 days. It is filed as functional. The conditions noted are these: 144 h. In outline:
as §1

The subject of assay [8] is Tetranychus urticae. Nature of the assay: Acaricidal activity against Tetranychus urticae (two-spotted spider mite) assessed as mortality at 5 g/L measured after 24 hr. It is filed as functional. In outline: as §1
For assay [9], the system named is Tetranychus urticae. Nature of the assay: Acaricidal activity against Tetranychus urticae (two-spotted spider mite) assessed as fertility inhibition at 0.16 g/L measured after 6 days. The format is functional. The conditions noted are these: 144 h. In outline: as §1
Assay [10] concerns Tetranychus urticae. Nature of the assay: Acaricidal activity against Tetranychus urticae (two-spotted spider mite) assessed as mortality at 5 g/L measured after 4 days. It is filed as functional. Conditions: 96 h. Summed up: as §1
In assay [11] the test system is Tetranychus urticae. Put plainly: Acaricidal activity against Tetranychus urticae (two-spotted spider mite) assessed as mortality at 0.16 g/L measured after 6 days. The conditions noted are these: 144 h. It is filed as functional. In outline:
as §1

Assay [12] relates to Tetranychus urticae. Put plainly: Acaricidal activity against Tetranychus urticae (two-spotted spider mite) assessed as mortality at 0.16 g/L measured after 24 hr. The format is functional. In outline:
as §1

Assay [13] concerns Tetranychus urticae. Put plainly: Acaricidal activity against Tetranychus urticae (two-spotted spider mite) assessed as mortality at 1.5 g/L measured first 4 days. It is filed as functional, organism-based. In outline: (§2)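 Solutions at 1.50, 0.67 and 0.16 g/L were applied for a lower-concentration follow-up to the 5 g/L screen. Adult mortality (%) was scored over time after application, including within the first 24 h.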

The test system of assay [14] is Tetranychus urticae. Nature of the assay: Acaricidal activity against Tetranychus urticae (two-spotted spider mite) assessed as mortality at 0.67 g/L measured within 24 hr. It is filed as functional. Summed up:
as §2

Assay [15] concerns Tetranychus urticae. Put plainly: Acaricidal activity against Tetranychus urticae (two-spotted spider mite) assessed as mortality at 1.5 g/L measured within 24 hr. It is filed as functional. In outline:
as §2

`CCc1nn(C)c(C(=O)NCc2ccc(C(C)(C)C)cc2)c1Cl` [TEBUFENPYRAD]: the mortality at 160 µg/mL in assay [1] stood at 100%; in assay [11] it was 100%; in assay [12], 92%. Further, the mortality at 5000 µg/mL in assay [2], in assay [8] and in assay [10] was 100% each time. The inhibition at 5000 µg/mL in assay [3], in assay [4] and in assay [7] was 100% in each case. The inhibition at 160 µg/mL in assay [5] amounted to 100%; in assay [6], 84%; in assay [9] it was 100%.

With `CC(F)c1nn(C)c(C(=O)NCc2ccc(C(C)(C)C)cc2)c1Cl` (stereo not given), the mortality at 160 µg/mL in [1] came to 44%; in assay [11], 66%; in [12] it was 48%. Moreover, the mortality at 5000 µg/mL in assay [2] was 100%; in assay [8], 70%; in assay [10] it was 75%. Moreover, the inhibition at 5000 µg/mL in assay [3], in assay [4] and in [7] was 100% throughout. The outcome in [13] was Active. Also, the inhibition at 160 µg/mL came to 95% in assay [5], 95% in [6] and 96% in assay [9].

As to `CC(F)c1cc(C(=O)NCc2ccc(C(C)(C)C)cc2)n(C)n1` (stereo not given), the mortality at 160 µg/mL in assay [1] was 10%; in assay [11], 10%; in [12] it was 16%. Moreover, the mortality at 5000 µg/mL in assay [2] was 80%; in assay [8] it was 70%; in [10], 70%. In addition, the inhibition at 5000 µg/mL in assay [3] is 96%; in assay [4], 100%; in [7], 100%. The inhibition at 160 µg/mL was determined as 91% in assay [5], 68% in assay [6] and 94% in assay [9].

With `Cn1nc(CC(F)F)cc1C(=O)NCc1ccc(C(C)(C)C)cc1`, the mortality at 160 µg/mL in assay [1] amounted to 14%; in [11] it was 10%; in assay [12], 59%. The mortality at 5000 µg/mL in assay [2], in assay [8] and in assay [10] was 100% in each case. Further, the inhibition at 5000 µg/mL in assay [3], in assay [4] and in [7] was 100% in each case. Also, the inhibition at 160 µg/mL in assay [5] came to 100%; in assay [6] it was 96%; in [9], 98%.

On to `Cn1nc(CCF)c(Cl)c1C(=O)NCc1ccc(C(C)(C)C)cc1`, for which the mortality at 160 µg/mL in assay [1] stood at 100%; in assay [11] it was 100%; in assay [12] it was 96%. Further, the mortality at 5000 µg/mL in [2], in assay [8] and in [10] was 100% in each case. In addition, the inhibition at 5000 µg/mL in assay [3], in [4] and in [7] was 100% each time. Also, the mortality at 670 µg/mL in [14] amounted to 96%. Besides, the outcome in [13] was Active. For the same compound, the inhibition at 160 µg/mL in assay [5], in assay [6] and in [9] was 100% each time. In assay [15], the mortality at 1500 µg/mL was 100%.

Turning to `Cn1nc(CC(F)F)c(Cl)c1C(=O)NCc1ccc(C(C)(C)C)cc1`, the mortality at 160 µg/mL in assay [1] came out at 71%; in assay [11], 75%; in assay [12], 80%. Moreover, the mortality at 5000 µg/mL in assay [2], in [8] and in assay [10] was 100% each time. Besides, the inhibition at 5000 µg/mL in assay [3], in assay [4] and in [7] was 100% throughout. Further, in assay [13], the outcome was Active. Moreover, the inhibition at 160 µg/mL in assay [5], in [6] and in assay [9] was 100% each time. In assay [15], the mortality at 1500 µg/mL was 100%.

Regarding `Cn1nc(CC(F)(F)F)c(Cl)c1C(=O)NCc1ccc(C(C)(C)C)cc1`, the mortality at 5000 µg/mL in assay [2] amounted to 70%; in [8], 25%; in [10], 30%. In addition, the figures for the inhibition at 5000 µg/mL in [3], in assay [4] and in assay [7] were 98%, 97% and 98%, respectively.

On to `Cn1nc(C(F)C(F)(F)F)c(Cl)c1C(=O)NCc1ccc(C(C)(C)C)cc1` (stereo not given), for which the mortality at 5000 µg/mL in assay [2] was 60%; in assay [8], 10%; in assay [10], 10%. The inhibition at 5000 µg/mL came out at 60% in [3], 53% in assay [4] and 65% in [7].
